PTK2B oligo ant: antagonists of human Pyk2 oligomerization. 99,000 compounds, 0.83% hits. Q293 cells, Pyk2 FERM NanoBiT luminescence; hits give low values. Q14289. z-score (the deposit names both 25 µM and 10 µM);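 active = Z-score of -3 or lower, scaled per plate to the spread of control and sample wells; inactive = z-score above -3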;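 note: negative z-score means lost luminescence so less FERM oligomerization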
Fibroblast inh: blocks proliferation of human lung fibroblasts | 85,000 compounds, 1.1% hits | viability, % at 10 µM | LL 47 human lung fibroblast viability, ATP luminescence; hits give low values;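 active = viability at or below 50% in the single dose screen; inactive = viability above 50%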;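 note: compound exposure lasted 72 h before the ATP readout; 100% = median luminescence of untreated cell-only wells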
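Test system: LL 47 human lung fibroblasts / Quantity: 1,150 cells in each well / Medium: IMEM growth medium with 15% fetal bovine serum / Incubation: 72 h compound exposure at 37 °C after overnight plating / Detection: CellTiter-Glo luminescence measuring cellular ATP / Read-out: % viability versus median cells-only luminescence / Benchmarks: cell-only wells, no compound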
cytoskel mod: modifiers of cytoskeleton assembly; inhibition, % at 2 µM; 91,000 compounds, 0.18% hits; HUVEC TNFa F-actin phalloidin imaging, high content;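 active = inhibition above the batch mean plus 3 SD and confirmed as a hit by visual image inspection, cut at about 30% in these data, passing the limit was not always enough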
Jurkat tox 60K: reduces viability or proliferation of Jurkat cells | 56,000 compounds, 1.2% hits | AID 463 | Jurkat E6.1 viability, ATP luminescence, 48 h | inhibition, % at 4 µM;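 active = inhibition above the mean inhibition of all tested compounds plus 3 SD, cut at about 28% in these data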
HUVEC prolif 384: human endothelial cell proliferation inhibition | AID 648 | viability, % at 10 µM (by protocol) | 86,000 compounds, 1.1% hits | HUVEC proliferation, CellTiter-Glo luminescence, 72 h; hits give low values;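 active = viability at or below 30%; inactive = viability above 30%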;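 note: 100% = median luminescence of DMSO-only cell control wells on each plate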
H69AR inhibit: blocks growth of human H69AR lung tumor cells; viability, % at 10 µM; H69AR lung tumor viability, ATP luminescence, 72 h; hits give low values; AID 598; 85,000 compounds, 6% hits;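 active = viability at or below 40%; inactive = viability above 40%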;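 note: multidrug resistant small cell line overexpressing MRP-1 efflux transporter; 100% = mean luminescence of untreated control wells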
* marks the source's active call; other numbers are inactive results; x = no result given. An excerpt weighted towards active compounds, which were near 6% of everything screened.

SMILES	PTK2B oligo ant	Fibroblast inh	cytoskel mod	Jurkat tox 60K	HUVEC prolif 384	H69AR inhibit
Cc1ccc(NC(=O)c2cc(N3CCOCC3)nc3ccccc23)cc1	1.07	85.5	32.0	x	90.5	33.4*
Cc1cc(NCCCN2CCOCC2)n2ncc(-c3ccc(Cl)cc3)c2n1	0.4	46.0*	-11.6	1.9	62.8	24.3*
CN1CC(=O)NC1=NC(=O)c1ccc(Cl)c(S(=O)(=O)N2CCCCCC2)c1	0.08	83.8	7.0	2.4	88.9	11.5*
Cc1ccc(-c2nn(CC(=O)NCc3cc(-c4nn(C)c(=O)c5ccccc45)ccc3C)c(=O)c3ccccc23)cc1	-0.13	4.9*	x	x	4.1*	2.1*
O=S(=O)(Nc1ccncc1)c1ccc(Cl)cc1	-0.37	x	-19.4	x	x	x
Cc1csc2ncc(C(=O)Nc3ccccc3Cl)c(=O)n12	x	82.2	x	3.5	64.5	28.8*
Cc1ccccc1NC1=C(Cl)C(=O)OC1NC(=O)c1ccccc1 (centres undefined)	0.12	94.2	2.3	x	104.1	64.4
CCN(CC)Cc1c(O)ccc2occ(C(=O)c3ccc(OC)cc3)c12	-0.81	89.6	-0.7	x	80.6	81.4
O=C(Nc1cccnc1)c1ccc(COc2cc(Cl)ccc2Cl)o1	1.48	82.3	2.7	x	49.9	37.2*
Cc1ccc(NC(=O)C2(c3ccccc3)CC2(Cl)Cl)cc1C (centres undefined)	-3.23*	x	5.1	x	x	x
C=CCn1c(NC(C)c2cc(Cl)ccc2O)nc2ccccc21 (centres undefined)	x	90.1	2.5	10.3	86.7	66.6
COc1cc(/C=N/N(C)c2ccccc2)ccc1O	-3.05*	83.3	-5.5	x	39.7	69.7
OC(c1ccccc1)c1nc2ccccc2s1 (centres undefined)	-0.03	94.8	7.7	7.2	89.9	99.2
COc1ccc(N2CCn3c2nc2c3c(=O)n(CCc3ccccc3)c(=O)n2C)c(OC)c1	x	97.9	40.4	4.9	78.6	67.0
CCNC(=O)/C(=C/c1ccco1)NC(=O)/C=C/c1ccccc1	0.15	x	5.5	x	x	x
Nc1c([N+](=O)[O-])cnnc1-c1ccccc1	2.65	x	x	x	x	x
CCSc1nnc(NC(=O)c2ccccn2)s1	-1.08	x	x	75.7*	44.6	17.6*
CC(=O)c1c(C)n(-c2ccccc2)c2ccc(O)cc12	-1.95	96.2	7.8	-1.3	71.2	62.9
COc1ccc(-c2n[nH]c(C(F)(F)F)c2-c2cc3ccccc3o2)c(O)c1	-1.82	78.9	x	x	12.5*	10.7*
COc1ccc(C2CC(c3c(O)cc(C)oc3=O)=NCCS2)c(OC)c1 (centres undefined)	0.19	47.9*	x	94.6*	48.0	24.4*
COc1ccc(CCn2c(-c3ccco3)nc3oc4ccccc4c(=O)c3c2=O)cc1	x	101.1	x	1.8	74.3	x
CCOC(=O)c1c(C)oc2c1c(C=NCC1CCCO1)c(O)c1ccccc12 (centres undefined)	-1.94	98.1	-2.2	-1.4	88.0	25.9*
COc1cc2cc3c(N)c(C(=O)Nc4sc(C)c(C)c4C#N)sc3nc2cc1OC	-1.09	x	-9.6	x	x	x
CCc1ccccc1NC(=O)CSc1nnc(Cn2nnc3ccccc32)n1C	1.78	100.9	x	x	91.3	86.0
COc1cc(NS(=O)(=O)c2ccc(OC)c(C)c2C)c(OC)cc1Cl	-1.83	95.9	-5.4	78.9*	58.1	22.4*
SMILES	PTK2B oligo ant	Fibroblast inh	cytoskel mod	Jurkat tox 60K	HUVEC prolif 384	H69AR inhibit
COc1ccc(CC(=O)Nc2nc3ccc(F)cc3s2)cc1S(=O)(=O)N1CCOCC1	-0.79	88.3	-4.7	x	86.2	39.4*
N=c1c2c(-c3ccccc3)c(-c3ccccc3)n(Cc3ccco3)c2ncn1CCO	-1.38	50.1	-32.6	x	42.1	17.4*
Cc1c(CNC(=O)c2nn3c(c2Cl)NC(c2ccccc2)CC3C(F)(F)F)cnn1C (centres undefined)	-1.6	100.6	9.3	16.6	98.1	99.2
O=C1c2cccc3c(Nc4ccccc4Cl)c([N+](=O)[O-])cc(c23)C(=O)N1CCO	-1.52	x	0.6	x	x	x
CC(C)CCSc1nc(N2CCOCC2)c2c(c1C#N)CC(C)(C)OC2	-1.32	88.4	6.0	-3.7	79.8	59.5
O=S(=O)(Nc1ccc2c(c1)nc1n2CCOC1)c1ccc(Cl)cc1	0.44	94.7	26.7	8.3	88.0	85.2
C=CCn1c(SCC(=O)NC(=O)NCc2ccco2)nc2sc(CC)cc2c1=O	-2.57	47.7*	x	-4.4	89.5	28.4*
Cc1ccc2c(c1)N(C(=O)NC1CCCCC1)C(C)(C)CC2C (centres undefined)	0.53	99.3	-15.1	x	84.6	40.3
CC1CCN(S(=O)(=O)c2ccc3c(c2)oc(=O)n3CC(=O)N2CCc3ccccc3C2)CC1	x	86.3	3.7	x	91.9	18.3*
CCCOC(=O)CSC1=C(C#N)C(c2ccc3c(c2)OCO3)CC(=O)N1 (centres undefined)	-0.51	92.9	-3.0	x	69.3	23.2*
N#CC1=C(SCC(=O)c2ccc(Br)cc2)NC2=C(C(=O)CCC2)C1c1ccco1 (centres undefined)	0.55	56.9	x	x	51.0	16.7*
CCCc1cc(NCCN2CCOCC2)n2c(nc3ccccc32)c1C#N	x	91.2	x	x	85.8	64.8
CCOC(=O)c1ccc(NC(=O)c2cn(-c3ccccc3)nc2-c2ccncc2)cc1	-2.05	x	-45.7	x	x	x
O=C(NCc1ccco1)C(c1ccc(F)cc1)N(CC1CCCO1)C(=O)Cn1nnc2ccccc21 (centres undefined)	1.11	105.3	7.3	-4.8	98.5	103.2
CCOc1cc(/C=N/NC(=O)Cn2nc([N+](=O)[O-])cc2C)ccc1OCc1ccc(F)cc1	1.31	80.8	-15.3	x	42.5	83.7
CC(C)c1nc(SCc2c(F)cccc2Cl)c2c(=O)n(C)c(=O)n(C)c2n1	x	82.5	-6.1	-8.1	56.3	38.3*
O=C(CNS(=O)(=O)c1ccc(Br)cc1)N1CCOCC1	0.34	102.6	14.6	x	98.5	101.2
CSc1cc(C)n(-c2ccccc2)c(=S)c1C(C)=O	1.09	x	-1.3	x	x	x
COCCN1C(=O)c2oc3cc(C)c(C)cc3c(=O)c2C1c1ccc(O)cc1 (centres undefined)	-1.22	90.9	-1.7	-5.1	88.4	58.7
Cc1ccc(Nc2nc(N)nc(CN3CCN(c4ccccc4)CC3)n2)cc1Cl	-0.59	95.5	25.5	1.6	69.6	44.2
CCOC(=O)C1=C(C)NC(C)=C(C(=O)OC)C1c1cccc([N+](=O)[O-])c1 (centres undefined)	x	95.4	x	x	78.0	92.4
Cc1cc(C)c(NC(=O)CN2C(=O)NC3(CCCCC3)C2=O)c(Cl)c1	-0.14	88.5	-0.3	-5.8	81.4	28.7*
Cc1c(-c2nc(N)nc(Nc3ccccc3F)n2)oc2ccccc12	-1.53	78.2	-6.4	0.7	79.2	19.8*
Cc1ccccc1NC1=C(Cl)C(=O)OC1OC(=O)c1ccco1 (centres undefined)	-0.56	101.4	x	x	76.0	9.9*
CCOc1cc(C#N)c(NC(=O)c2ccco2)cc1OCC	-0.16	80.4	-3.6	79.4*	56.8	30.6*
Cc1nn(-c2ccccc2)c(C)c1/C=N/n1c(-c2ccc(C(C)(C)C)cc2)n[nH]c1=S	-3.86*	x	12.1	x	x	x

Screening data (PubChem BioAssay)
